Structures are written as SMILES. Where only a bound is given, the exact number is not on record here.

For series [1], the target named is T1, Somatostatin receptor type 5 (Homo sapiens, UniProt P35346). The series is described as follows: Displacement of (3-125I-Tyr11)-SRIF-28 from human SSTR5 expressed in CHO-K1 cell membranes by filtration binding assay.
In series [2] the target is T2, Somatostatin receptor type 5 (Mus musculus, UniProt O08858).
T2 sequence (O08858 whole entry): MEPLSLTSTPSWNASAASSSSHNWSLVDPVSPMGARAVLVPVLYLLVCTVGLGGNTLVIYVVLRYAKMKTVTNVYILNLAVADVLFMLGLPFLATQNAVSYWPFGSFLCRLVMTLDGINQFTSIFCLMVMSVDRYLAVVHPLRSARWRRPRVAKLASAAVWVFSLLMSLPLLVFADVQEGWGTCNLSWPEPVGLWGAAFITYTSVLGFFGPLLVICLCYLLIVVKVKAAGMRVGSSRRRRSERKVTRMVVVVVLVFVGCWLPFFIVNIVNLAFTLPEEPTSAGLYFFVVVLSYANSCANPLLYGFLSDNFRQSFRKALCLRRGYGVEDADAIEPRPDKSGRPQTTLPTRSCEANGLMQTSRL
Put plainly: Displacement of (3-125I-Tyr11)-SRIF-28 from mouse SSTR5 expressed in CHO-K1 cell membranes by filtration binding assay.

Series [3] has as its target T1, Somatostatin receptor type 5. The series is described as follows: Antagonist activity at human SSTR5 expressed in CHO-K1 cell membranes assessed as reduction in SST-28-induced inhibition of forskolin-stimulated cAMP accumulation by LANCE assay. In kind it is functional, cell-based. (cAMP levels reflect the balance of adenylyl cyclase and phosphodiesterase activity.)

For series [4], the target named is T2, Somatostatin receptor type 5. The series is described as follows: Antagonist activity at mouse SSTR5 expressed in CHO-K1 cell membranes assessed as reduction in SST-28-induced inhibition of forskolin-stimulated cAMP accumulation by LANCE assay. In kind it is functional, cell-based.
The target in series [5] is Voltage-gated inwardly rectifying potassium channel KCNH2 (Homo sapiens, UniProt Q12809). The series is described as follows: Inhibition of MK-499 binding to human ERG.
Series [6] deals with Mus musculus. The series is described as follows: Antidiabetic activity in HFD fed C57BL/6N mouse assessed as decrease in blood glucose AUC at 30 mg/kg administered as single oral dose pretreated for 60 mins followed by glucose challenge measured after 120 mins by OGTT. In kind it is functional. Also on record: scale not given: the % may be the effect or the level left. In a few lines:
(§1)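 Male C57BL/6 mice were fed HFD (D12492) for 21 days, n=3. Compound was given orally 1 h before an oral glucose load, and blood glucose was followed over 0-120 min. Read-out is the decrease in glucose AUC versus vehicle.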

The test system of series [7] is Mus musculus. The series is described as follows: Drug uptake in mouse whole blood at 30 mg/kg, po measured at […].
The target in series [8] is Somatostatin receptor type 3 (Homo sapiens, UniProt P32745). Put plainly: Antagonist activity at human SSTR3 expressed in CHO-K1 cell membranes. In kind it is functional, cell-based. In a few lines:
(§2)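 Counter-screen by filtration membrane binding: competitive displacement of radiolabeled SST-28 from cell membranes expressing human SSTR1, SSTR2, SSTR3 or SSTR4. The IC50 is the mean of at least duplicate experiments within a maximal threefold range.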

Series [9] is described as follows: Oral bioavailability in mouse. The series is classed as ADME, organism-based. The following applies: in vivo.
A short description of series [10]: Half life in mouse. The following applies: in vivo. In kind it is ADME, organism-based.
Series [11] deals with Somatostatin receptor type 1 (Homo sapiens, UniProt P30872). The series is described as follows: Antagonist activity at human SSTR1 expressed in CHO-K1 cell membranes. In kind it is functional, cell-based. A digest of the protocol:
as §2

Series [12] has as its system Mus musculus. Put plainly: Antidiabetic activity in HFD fed C57BL/6N mouse assessed as decrease in blood glucose AUC at 10 mg/kg administered as single oral dose pretreated for 60 mins followed by glucose challenge measured after 120 mins by OGTT. In kind it is functional. More on the design: scale not given: the % may be the effect or the level left. In a few lines:
as §1

Sequence of Voltage-gated inwardly rectifying potassium channel KCNH2 (Q12809 whole entry): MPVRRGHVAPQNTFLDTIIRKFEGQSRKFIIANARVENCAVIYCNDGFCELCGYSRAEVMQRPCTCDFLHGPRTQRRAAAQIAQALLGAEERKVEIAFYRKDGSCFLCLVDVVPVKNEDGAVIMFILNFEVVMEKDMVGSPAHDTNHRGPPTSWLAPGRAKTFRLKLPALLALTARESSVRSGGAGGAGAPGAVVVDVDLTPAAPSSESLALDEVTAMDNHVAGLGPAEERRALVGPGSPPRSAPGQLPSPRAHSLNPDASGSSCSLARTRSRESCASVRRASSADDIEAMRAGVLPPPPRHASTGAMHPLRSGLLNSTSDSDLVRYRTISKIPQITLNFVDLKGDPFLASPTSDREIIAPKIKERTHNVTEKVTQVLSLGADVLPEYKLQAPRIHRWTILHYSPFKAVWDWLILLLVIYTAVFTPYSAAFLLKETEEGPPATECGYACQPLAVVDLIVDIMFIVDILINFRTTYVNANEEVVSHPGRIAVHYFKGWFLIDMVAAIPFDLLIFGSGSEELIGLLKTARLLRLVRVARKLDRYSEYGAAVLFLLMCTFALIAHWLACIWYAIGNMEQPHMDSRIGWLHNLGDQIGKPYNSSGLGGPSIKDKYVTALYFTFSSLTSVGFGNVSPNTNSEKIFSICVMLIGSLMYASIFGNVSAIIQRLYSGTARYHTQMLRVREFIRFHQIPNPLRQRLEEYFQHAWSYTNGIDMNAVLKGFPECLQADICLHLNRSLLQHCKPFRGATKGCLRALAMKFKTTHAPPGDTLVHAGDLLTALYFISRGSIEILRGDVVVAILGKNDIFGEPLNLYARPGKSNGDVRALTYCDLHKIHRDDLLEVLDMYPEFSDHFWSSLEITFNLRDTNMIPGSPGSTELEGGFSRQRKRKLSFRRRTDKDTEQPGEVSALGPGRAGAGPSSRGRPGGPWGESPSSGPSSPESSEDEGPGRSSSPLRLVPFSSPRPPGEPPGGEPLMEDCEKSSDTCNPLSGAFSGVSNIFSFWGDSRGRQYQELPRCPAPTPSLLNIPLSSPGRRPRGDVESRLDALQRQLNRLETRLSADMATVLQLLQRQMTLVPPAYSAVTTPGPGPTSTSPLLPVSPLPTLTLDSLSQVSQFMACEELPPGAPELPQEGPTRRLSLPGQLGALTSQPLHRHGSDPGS
T1 sequence (P35346 whole entry): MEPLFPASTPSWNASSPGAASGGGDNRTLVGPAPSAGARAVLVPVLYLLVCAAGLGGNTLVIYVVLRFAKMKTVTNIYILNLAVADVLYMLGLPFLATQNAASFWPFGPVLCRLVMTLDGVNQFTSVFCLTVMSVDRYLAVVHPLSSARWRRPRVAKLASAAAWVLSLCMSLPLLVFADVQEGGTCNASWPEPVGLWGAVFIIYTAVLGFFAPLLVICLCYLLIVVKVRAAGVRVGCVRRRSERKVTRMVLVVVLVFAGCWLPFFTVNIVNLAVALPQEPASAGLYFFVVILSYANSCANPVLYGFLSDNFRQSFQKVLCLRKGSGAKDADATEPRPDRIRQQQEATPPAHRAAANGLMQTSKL
Sequence of Somatostatin receptor type 1 (P30872 whole entry): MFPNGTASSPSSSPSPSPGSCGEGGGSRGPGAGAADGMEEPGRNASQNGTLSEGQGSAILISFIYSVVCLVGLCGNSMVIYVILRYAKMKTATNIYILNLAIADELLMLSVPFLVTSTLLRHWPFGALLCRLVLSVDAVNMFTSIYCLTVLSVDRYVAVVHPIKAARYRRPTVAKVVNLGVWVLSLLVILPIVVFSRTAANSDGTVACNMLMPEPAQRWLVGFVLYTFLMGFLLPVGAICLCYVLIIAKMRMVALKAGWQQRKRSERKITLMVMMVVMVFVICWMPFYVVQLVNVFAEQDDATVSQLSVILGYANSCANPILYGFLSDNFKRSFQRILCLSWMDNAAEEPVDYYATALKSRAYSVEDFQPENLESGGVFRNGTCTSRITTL
Sequence of Somatostatin receptor type 3 (P32745 whole entry): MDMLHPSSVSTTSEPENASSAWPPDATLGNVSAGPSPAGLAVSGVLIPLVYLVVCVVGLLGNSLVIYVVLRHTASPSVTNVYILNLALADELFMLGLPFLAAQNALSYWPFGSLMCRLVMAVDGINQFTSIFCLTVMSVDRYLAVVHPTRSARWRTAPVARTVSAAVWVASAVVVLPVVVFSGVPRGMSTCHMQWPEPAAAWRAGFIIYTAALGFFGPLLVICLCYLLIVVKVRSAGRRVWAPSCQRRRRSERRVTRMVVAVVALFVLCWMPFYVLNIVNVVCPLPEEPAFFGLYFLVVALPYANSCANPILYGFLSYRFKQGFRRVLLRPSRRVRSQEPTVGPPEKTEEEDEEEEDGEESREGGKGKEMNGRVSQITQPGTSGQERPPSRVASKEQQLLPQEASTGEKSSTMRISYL

On to `CCOc1cc(CN2CCC3(CC2)CC(Cc2ccc(F)cc2)C(=O)O3)cc(OCC)c1-c1ccc(F)cc1` (racemic), for which the IC50 in series [1] came to 1.6 nM; in series [2], 2.5 nM; in series [3], 67 nM.

For the molecule `CCOc1cc(CN2CCC(Oc3nccc(Cl)n3)CC2)cc(OCC)c1-c1ccc(F)cc1`, the IC50 in [1] is 21 nM; in series [2], 13 nM; in series [3] it was 73 nM.

In the case of `CCOc1cc(CN2CCC3(CC2)NC(=O)NC3=O)cc(OCC)c1-c1ccc(F)cc1`, the IC50 in series [1] stood at 83 nM; in series [2] it was 32 nM; in [3], 110 nM; in [4], 7.4 nM; in series [5], 25000 nM. In the series on Mus musculus [6], the Activity amounted to 54%. The concentration at […] in the series on Mus musculus [7] stood at 460 nM.

`CCOc1cc(CN2CCC(COc3cccc4cccnc34)CC2)cc(OCC)c1-c1ccc(F)cc1`: the IC50 in [1] stood at 2.9 nM; in series [2] it was 0.6 nM; in series [3], 67.8 nM; in series [4] it was 7.1 nM; in [5], 210 nM.

With `CCOc1cc(CN2CCC(c3ncc(-c4ccc(F)cc4)[nH]3)CC2)cc(OCC)c1-c1ccc(F)cc1`, the IC50 in series [1] came out at 7.6 nM; in series [2], 2.7 nM; in [3], 247 nM; in series [4], 98 nM; in series [5], 260 nM; in series [8], 119 nM.

In the case of `CCOc1cc(CN2CC[C@H]3C(Nc4nc5ccc(C(=O)O)cc5o4)CC[C@H]32)cc(OCC)c1-c1ccc(F)cc1` (relative stereo), the IC50 in series [1] came to 2.5 nM; in series [2], 16 nM; in [3], 4.5 nM; in series [4], 6.1 nM; in [5], 15000 nM; in [11], 6 µM. Further, the Activity in the series with Mus musculus [6] is recorded as 56%. The same molecule came in with a bioavailability in series [9] of 48%. Further, the half-life in series [10] was 102 min. In addition, the concentration at […] in the series on Mus musculus [7] stood at 760 nM.

As for `CCOc1cc(CN2CCC(NC(=O)c3cncc(C)c3)CC2)cc(OCC)c1-c1ccc(F)cc1`, the IC50 is 1.3 nM in series [1]; 1 nM in [2]; 3.1 nM in series [3]; 2.7 nM in series [4]; 1690 nM in series [5]; < 0.3 µM in series [11]. The Activity in the series on Mus musculus [12] was determined as 87%.

On to `CCOc1cc(CN2CCC(C3CCN(S(=O)(=O)c4ccccc4)CC3)CC2)cc(OCC)c1-c1ccc(F)cc1`, for which the IC50 in [1] was 0.7 nM; in series [2], 0.8 nM; in series [3], 8.6 nM; in series [4] it was 28 nM; in series [5], 220 nM. For the same molecule, the Activity in the series with Mus musculus [6] worked out at 60%. The molecule also displayed a bioavailability in [9] of 13%. Also, the concentration at […] with Mus musculus [7] was determined as 92 nM.

As for `CCOc1cc(CN2CCC3(CC2)CCN(S(=O)(=O)c2cccnc2)CC3)cc(OCC)c1-c1ccc(F)cc1`, the figures for the IC50 in series [1], in series [3] and in [5] were 13 nM, 26 nM and 210 nM, respectively.

The term IC50 denotes the midpoint of a concentration-inhibition curve. As a reminder, the bioavailability is dose-corrected exposure relative to a reference, in per cent. As a reminder, the half-life is how long it takes for the measured level to halve.

For the origin of these results see ChEMBL document CHEMBL4266056, “Discovery and Pharmacology of a Novel Somatostatin Subtype 5 (SSTR5) Antagonist: Synergy with DPP-4 Inhibition” (ACS Med Chem Lett, 2018).
